The values below come from ChEMBL document CHEMBL2163245 (J Med Chem, 2012).

SMILES strings stand for the structures. Some results are limits rather than exact numbers.

Assay [1] addresses T1, Potassium voltage-gated channel subfamily KQT member 2 (Homo sapiens, UniProt O43526). The assay can be described thus: Antagonist activity at KCNQ2 expressed in CHO cells incubated for 3 mins by automated patch clamp assay. The format is functional, cell-based. Background: Patch clamp records ionic current or voltage across a cell membrane.
Assay [2] can be described thus: Selectivity ratio of IC50 for KCNQ1 to KCNQ2.
The target of assay [3] is T1, Potassium voltage-gated channel subfamily KQT member 2. Kind of assay: Agonist activity at KCNQ2 expressed in CHO cells incubated for 3 mins by automated patch clamp assay. Type of assay: functional, cell-based. The gist of the method: (§1)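 Ionworks Quattro population patch clamp on CHO cells stably expressing KCNQ2, 7,000 cells/well in extracellular solution (mM: 137 NaCl, 4 KCl, 1 MgCl2, 1.8 CaCl2, 10 HEPES, 10 glucose, pH 7.4), amphotericin B (50 μg/ml) perforation. Held -90 mV, 2,000 ms step to -10 mV; steady-state current at pulse end before and 3 min after compound; % change versus pre-compound current. Cells >100 pA and seal >30 MΩ only.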

Assay [4] shares this target. Kind of assay: Agonist activity at KCNQ2 expressed in CHO cells at 30 uM incubated for 3 mins by automated patch clamp assay. The format is functional, cell-based. The gist of the method:
as §1

T1 sequence (O43526 whole entry): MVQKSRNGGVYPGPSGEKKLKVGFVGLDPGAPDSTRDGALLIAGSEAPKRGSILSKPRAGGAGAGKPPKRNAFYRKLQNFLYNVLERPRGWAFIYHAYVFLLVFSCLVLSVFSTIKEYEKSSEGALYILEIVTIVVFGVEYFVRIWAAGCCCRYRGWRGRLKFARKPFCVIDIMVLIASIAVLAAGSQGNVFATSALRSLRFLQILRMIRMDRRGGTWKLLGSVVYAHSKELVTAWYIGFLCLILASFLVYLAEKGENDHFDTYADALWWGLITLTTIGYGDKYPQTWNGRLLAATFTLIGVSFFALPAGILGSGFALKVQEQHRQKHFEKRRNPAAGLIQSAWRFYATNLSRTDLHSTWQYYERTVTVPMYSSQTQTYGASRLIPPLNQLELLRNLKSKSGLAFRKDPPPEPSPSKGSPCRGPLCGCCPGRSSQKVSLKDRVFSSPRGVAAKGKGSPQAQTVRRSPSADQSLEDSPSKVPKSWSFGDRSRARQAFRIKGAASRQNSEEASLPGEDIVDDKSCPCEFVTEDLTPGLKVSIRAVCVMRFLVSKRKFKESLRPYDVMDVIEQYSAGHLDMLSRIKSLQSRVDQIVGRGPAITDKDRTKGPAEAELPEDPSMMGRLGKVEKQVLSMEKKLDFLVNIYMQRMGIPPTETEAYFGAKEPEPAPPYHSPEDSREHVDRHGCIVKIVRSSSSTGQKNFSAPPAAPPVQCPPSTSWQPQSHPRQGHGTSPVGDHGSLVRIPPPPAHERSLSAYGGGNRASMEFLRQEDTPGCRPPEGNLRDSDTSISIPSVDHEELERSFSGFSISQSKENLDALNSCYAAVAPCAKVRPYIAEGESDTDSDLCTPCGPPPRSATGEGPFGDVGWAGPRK

As usually defined, the IC50 is the concentration at which inhibition is half-maximal. The low end stands for higher potency, the high end for lower potency. Consider `CCC(C(=O)Nc1ccccc1N1CCCC1)c1cccc(F)c1` (racemic), for which 0.36 µM corresponded to half-maximal inhibition in assay [1] (IC50). Also, the Ratio IC50 in assay [2] is over 40. `CC(C)CC(C(=O)Nc1ccccc1N1CCCC1)c1ccccc1` (racemic) returned an IC50 in assay [1] of 2.22 µM.

Usually EC50 stands for the concentration giving half of the maximal effect. For the molecule `O=C(Cc1ccccc1Cl)Nc1ccccc1N1CCCC1`, in assay [3], the EC50 is 0.95 µM.

Regarding `CCC(C(=O)Nc1ccccc1N1CCCC1)c1ccccc1F` (racemic), the concentration for half-maximal inhibition (IC50) in assay [1] worked out at 0.44 µM. Also, the Ratio IC50 in assay [2] is over 40. With `CCC(C(=O)Nc1ccccc1N1C(=O)CCC1=O)c1ccccc1` (racemic), the IC50 in assay [1] was over 30 µM.

On to `O=C(Nc1ccccc1N1CCCC1)C(c1ccccc1)C1CC1` (racemic), for which the IC50 in assay [1] was found to be 3.5 µM. On the same count and under the same terms, the result for `CCCC(C(=O)Nc1ccccc1N1CCCC1)c1ccccc1` (racemic) reads 0.32 µM; that for `CCC(C(=O)Nc1ccccc1N1CCOCC1)c1ccccc1` (racemic), 12.7 µM.

As to `O=C(Cc1cccc(Cl)c1)Nc1ccccc1N1CCCCCC1`, the EC50 in assay [3] was over 30 µM. Regarding `CCC(C(=O)Nc1ccccc1N1CCCC1)c1cccc(C(F)(F)F)c1` (racemic), the IC50 in assay [1] was 0.39 µM. In assay [2], the Ratio IC50 was over 40. On to `CCC(C(=O)Nc1ccccc1N1CCCC1)c1ccc(OC)c(OC)c1` (racemic), for which it took 20.2 µM to reach half-maximal inhibition in assay [1] (IC50). Still for that read-out and setting: the result for `CC(C(=O)Nc1ccccc1N1CCCC1)c1ccccc1` (racemic) reads 0.26 µM.

The molecule `O=C(Cc1ccc(Cl)c(Cl)c1)Nc1ccccc1N1CCCC1` displayed an EC50 in assay [3] of 1.07 µM. With `CCC(C(=O)N(C)c1ccccc1N1CCCC1)c1ccccc1` (racemic), the IC50 in assay [1] was over 30 µM. In turn, `O=C(Cc1cccc(Cl)c1)Nc1ccc(N2CCCC2)cc1` returned an EC50 in assay [3] of 8.66 µM. With `CCC(C(=O)Nc1ccccc1N1CCCCCC1)c1ccccc1` (racemic), in assay [1], the IC50 was over 30 µM. In assay [1], `CCC(C(=O)Nc1ccccc1Cl)c1ccccc1` (racemic) came in with an IC50 of 15 µM. For `O=C(Cc1ccc(F)c(F)c1)Nc1ccccc1N1CCCC1`, the midpoint of the response in assay [3], the EC50, lay at 1.73 µM.

`C[C@H](C(=O)Nc1ccccc1N1CCCC1)c1ccccc1`: the Ratio IC50 in assay [2] was over 40.

In assay [1], `CCC(C(=O)Nc1ccccc1N1CCCC1)c1cccc(Cl)c1` (racemic) yielded an IC50 of 0.24 µM. Further, the Ratio IC50 in assay [2] was over 40. Take `CCC(C(=O)Nc1ccccc1-n1c(C)ccc1C)c1ccccc1` (racemic): the EC50 in assay [3] is over 30 µM. As for `O=C(Cc1cccc(F)c1)Nc1ccccc1N1CCCC1`, the response in assay [3] was half-maximal at 0.49 µM (EC50). Usually inhibition stands for the drop in the measured response relative to a control, in per cent. Higher therefore signals a response far below the control. For the molecule `O=C(Cc1ccccc1F)Nc1ccccc1N1CCCC1`, in assay [4], the inhibition turned out to be 26.6%. Turning to `CN(Cc1ccccc1)c1ccccc1NC(=O)Cc1cccc(Cl)c1`, the EC50 in assay [3] is over 30 µM. In assay [1], `O=C(Nc1ccccc1N1CCCC1)C1CCc2ccccc21` (racemic) displayed an IC50 of 0.33 µM. `CCC(C(=O)Nc1ccccc1N1CCCC1)c1ccc(F)cc1` (racemic): it took 0.13 µM to reach half-maximal inhibition in assay [1] (IC50). The Ratio IC50 in assay [2] was over 40. Molecule `Cc1cccc(CC(=O)Nc2ccccc2N2CCCC2)c1` displayed an EC50 in assay [3] of 1.32 µM. `CCC(C(=O)Nc1ccccc1N1CCCC1)c1cccc(C)c1` (racemic): in assay [1], the half-maximal inhibitory concentration (IC50) is 0.33 µM. Also, in assay [2], the Ratio IC50 was over 40. `O=C(Nc1ccccc1N1CCCC1)C(F)c1ccccc1` (configuration not stated) displayed an EC50 in assay [3] of 0.99 µM. The molecule `CCC(C(=O)Nc1ccccc1N1CCCC1)c1ccc(F)c(F)c1` (racemic) gave an IC50 in assay [1] of 0.17 µM.

Molecule `CN(C(=O)Cc1ccccc1)c1ccccc1N1CCCC1` showed an EC50 in assay [3] of over 30 µM. On to `CCC(C(=O)Nc1ccccc1N1CCCC1)c1cccc(OC)c1` (racemic), for which the midpoint of inhibition in assay [1], the IC50, lay at 0.12 µM. Besides, the Ratio IC50 in assay [2] is over 40.

In assay [1], `CCC(C(=O)Nc1ccccc1-n1ccnc1)c1ccccc1` (racemic) showed an IC50 of over 30 µM. `O=C(Nc1ccccc1N1CCCC1)C1(c2ccccc2)CC1` had an IC50 in assay [1] of over 30 µM.

`CCC(C(=O)Nc1ccccc1N1CCCC1)c1ccc(OC)cc1` (racemic): in assay [1], the 50% inhibitory concentration (IC50) came to 0.38 µM.

For `O=C(Cc1cccc(Cl)c1)Nc1ccccc1N1CCCCC1`, the midpoint of the response in assay [3], the EC50, lay at 7.09 µM. `CCC(C(=O)Nc1ccc(N2CCCC2)cc1)c1ccccc1` (configuration not stated) had an IC50 in assay [1] of 0.21 µM.

With `COc1ccc(CC(=O)Nc2ccccc2N2CCCC2)cc1`, the concentration for a half-maximal effect (EC50) in assay [3] was 1.75 µM. On the same count and under the same terms, the result for `O=C(Cc1ccccc1)Nc1ccccc1N1CCCC1` reads 0.743 µM; that for `COc1cccc(CC(=O)Nc2ccccc2N2CCCC2)c1`, 2.35 µM; that for `O=C(Cc1cccc(Cl)c1)Nc1cccc(N2CCCC2)c1`, 1.02 µM.

In the case of `O=C(Nc1ccccc1N1CCCC1)C1CCOc2ccccc21` (racemic), the IC50 in assay [1] was over 30 µM. As to `CCC(C(=O)Nc1ccccc1N1CCCC1)c1ccc(Cl)cc1` (racemic), the midpoint of inhibition in assay [1], the IC50, lay at 0.28 µM. Moreover, the Ratio IC50 in assay [2] is over 40.

Turning to `O=C(Cc1cccc(Cl)c1)Nc1ccccc1N1CCCC1`, the EC50 in assay [3] turned out to be 0.17 µM. The molecule `CCC(C(=O)Nc1cccc(N2CCCC2)c1)c1ccccc1` (racemic) gave an IC50 in assay [1] of over 30 µM. For `O=C(Cc1cccc(C(F)(F)F)c1)Nc1ccccc1N1CCCC1`, the response in assay [3] was half-maximal at 0.35 µM (EC50).

For `O=C(Cc1ccc(Cl)cc1)Nc1ccccc1N1CCCC1`, the 50% effective concentration (EC50) in assay [3] was found to be 0.8 µM. In assay [1], `CCC(C(=O)Nc1ccccc1N1CCCC1)c1ccccc1` (racemic) registered an IC50 of 0.163 µM. In assay [3], `O=C(Cc1ccc(F)cc1)Nc1ccccc1N1CCCC1` returned an EC50 of 0.7 µM. As for `CCC(C(=O)Nc1ccccc1N1CCCC1)c1ccc(Cl)c(Cl)c1` (racemic), in assay [1], 0.47 µM corresponded to half-maximal inhibition (IC50). On to `O=C(Cc1cccc(Cl)c1)Nc1ccccc1N1CCOCC1`, for which the 50% effective concentration (EC50) in assay [3] was over 30 µM. For `CCC(C(=O)Nc1ccccc1N(C)CC)c1ccccc1` (racemic), the IC50 in assay [1] is over 30 µM. On the same count and under the same terms, the result for `CCC(C(=O)Nc1ccccc1N1CCCC1)c1ccccc1Cl` (racemic) reads 3.31 µM. Take `CN(C)c1ccccc1NC(=O)Cc1cccc(Cl)c1`: the EC50 in assay [3] turned out to be 27.4 µM. As to `CCC(C(=O)Nc1ccccc1-n1cccc1)c1ccccc1` (racemic), in assay [1], the midpoint of inhibition, the IC50, lay at 5.27 µM. With `O=C(Cc1cccc(Cl)c1)Nc1ccccc1-n1cccc1`, the EC50 in assay [3] was found to be 12.3 µM. With `CC(C)(C(=O)Nc1ccccc1N1CCCC1)c1ccccc1`, the IC50 in assay [1] was over 30 µM. Turning to `CC[C@H](C(=O)Nc1ccccc1N1CCCCC1)c1ccccc1`, the Ratio IC50 in assay [2] is over 40. `CCN(C)c1ccccc1NC(=O)Cc1cccc(Cl)c1` gave an EC50 in assay [3] of over 30 µM.
